Results taken from ChEMBL document CHEMBL1121681, “Synthesis and antiviral activity of certain 9-beta-D-ribofuranosylpurine-6-carboxamides” (1981).

Assays:
[1] = tested on: Vero; test: In vitro antiviral activity against Cox B1 virus in (vero) V cells of african green monkey kidney / 320 toxic level; format: functional, Chlorocebus sabaeus
[2] = tested on: Vero; test: In vitro antiviral activity against HSV-1 virus in (vero) V cells of african green monkey kidney / 320 toxic level; format: functional, Chlorocebus sabaeus
[3] = tested on: Vero; test: In vitro antiviral activity against Vaccinia virus in (vero) V cells of african green monkey kidney / 320 toxic level; format: functional, Chlorocebus sabaeus
[4] = tested on: Laryngeal epithelioma cell line; test: In vitro antiviral activity against Vaccinia virus human laryngeal epithelioma cell line / 100 toxic level; format: functional
[5] = tested on: Vero; test: In vitro antiviral activity against VSV virus in (vero) V cells of african green monkey kidney / 320 toxic level; format: functional, Chlorocebus sabaeus
[6] = tested on: Laryngeal epithelioma cell line; test: In vitro antiviral activity against Cox B1 virus in human laryngeal epithelioma cell line / 100 toxic level; format: functional
[7] = tested on: Laryngeal epithelioma cell line; test: In vitro antiviral activity against HSV-1 virus in human laryngeal epithelioma cell line / 100 toxic level; format: functional
[8] = tested on: Laryngeal epithelioma cell line; test: In vitro antiviral activity against Para 3 virus in human laryngeal epithelioma cell line / 100 toxic level; format: functional
[9] = tested on: Laryngeal epithelioma cell line; test: In vitro antiviral activity against VSV virus in human laryngeal epithelioma cell line / 100 toxic level; format: functional
[10] = tested on: Laryngeal epithelioma cell line; test: In vitro antiviral activity against HSV-1 virus in human laryngeal epithelioma cell line; format: functional
[11] = tested on: Vero; test: In vitro antiviral activity against HSV-1 virus in (vero) V cells of african green monkey kidney; format: functional, Chlorocebus sabaeus
[12] = tested on: Vero; test: In vitro antiviral activity against VSV virus in (vero) V cells; format: functional, Chlorocebus sabaeus
[13] = tested on: Vero; test: In vitro antiviral activity against V V virus in (vero) V cells of african green monkey kidney; format: functional, Chlorocebus sabaeus
[14] = tested on: Rift Valley fever virus; test: Percent increase in survival rate of Rift Valley fever virus infected mice on day 21, by administering 100 (mg/kg)/day of compound; format: functional
[15] = tested on: Vero; test: In vitro antiviral activity against Para 3 virus in (vero) V cells of african green monkey kidney; format: functional, Chlorocebus sabaeus
[16] = tested on: Laryngeal epithelioma cell line; test: In vitro antiviral activity against Para 3 virus in human laryngeal epithelioma cell line; format: functional
[17] = tested on: Laryngeal epithelioma cell line; test: In vitro antiviral activity against V V virus in human laryngeal epithelioma cell line; format: functional
[18] = tested on: Vero; test: In vitro antiviral activity against COXB1 virus in (vero) V cells; format: functional, Chlorocebus sabaeus
[19] = tested on: Laryngeal epithelioma cell line; test: In vitro antiviral activity against VSV virus in human laryngeal epithelioma cell line; format: functional
[20] = tested on: Laryngeal epithelioma cell line; test: In vitro antiviral activity against COXB1 virus in human laryngeal epithelioma cell line; format: functional
[21] = tested on: Vero; test: In vitro antiviral activity against Para 3 virus in (vero) V cells of african green monkey kidney / 320 toxic level; format: functional, Chlorocebus sabaeus
[22] = tested on: Laryngeal epithelioma cell line; test: In vitro antiviral activity against VSV virus in human laryngeal epithelioma cell line / 320 toxic level; format: functional
[23] = tested on: Laryngeal epithelioma cell line; test: In vitro antiviral activity against HSV-1 virus in human laryngeal epithelioma cell line / 320 toxic level; format: functional
[24] = tested on: Laryngeal epithelioma cell line; test: In vitro antiviral activity against Para 3 virus in human laryngeal epithelioma cell line / 320 toxic level; format: functional
[25] = tested on: Vero; test: In vitro antiviral activity against vaccinia virus in (vero) V cells of african green monkey kidney / 320 toxic level; format: functional, Chlorocebus sabaeus
[26] = tested on: Laryngeal epithelioma cell line; test: In vitro antiviral activity against Cox B1 virus in human laryngeal epithelioma cell line / 320 toxic level; format: functional
[27] = tested on: Laryngeal epithelioma cell line; test: In vitro antiviral activity against vaccinia virus human laryngeal epithelioma cell line / 320 toxic level; format: functional
[28] = tested on: Vero; test: In vitro antiviral activity against COXB1 virus in (vero) V cells of african green monkey kidney; format: functional, Chlorocebus sabaeus
[29] = tested on: Laryngeal epithelioma cell line; test: In vitro antiviral activity against COXB1 virus in human laryngeal epithelioma cell line / 320 toxic level; format: functional
[30] = tested on: Laryngeal epithelioma cell line; test: In vitro antiviral activity against V V virus human laryngeal epithelioma cell line / 320 toxic level; format: functional
[31] = tested on: Vero; test: In vitro antiviral activity against VSV virus in (vero) V cells of african green monkey kidney; format: functional, Chlorocebus sabaeus
[32] = tested on: Vero; test: Inhibition of growth of Pichinde virus in vero cells by administering 250 ug/mL of compound; format: functional, Chlorocebus sabaeus
Method in brief: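 Pichinde virus was adsorbed to Vero monolayers in 24-well cultures for 1 h at 37 °C. Cells were overlaid with agar containing compound dilutions and incubated at 37 °C with CO2. Plaques were counted after crystal violet staining to give inhibition of viral growth.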

[33] = tested on: Rift Valley fever virus; test: Inhibition of growth of Rift Valley fever virus in vero cells by administering 250 ug/mL of compound; format: functional, Chlorocebus sabaeus
[34] = tested on: Rift Valley fever virus; test: Percent increase in survival rate of Rift Valley fever virus infected mice on day 21, by administering 50 (mg/kg)/day of compound; format: functional
[35] = tested on: Vero; test: Inhibition of growth of Rift Valley fever virus in vero cells by administering 500 ug/mL of compound; format: functional, Chlorocebus sabaeus
[36] = tested on: Laryngeal epithelioma cell line; test: In vitro antiviral activity against VSV virus in human laryngeal epithelioma cell line / 1000 toxic level; format: functional
[37] = tested on: Laryngeal epithelioma cell line; test: In vitro antiviral activity against V V virus human laryngeal epithelioma cell line / 1000 toxic level; format: functional
[38] = tested on: Laryngeal epithelioma cell line; test: In vitro antiviral activity against HSV-1 virus in human laryngeal epithelioma cell line / 1000 toxic level; format: functional
[39] = tested on: Laryngeal epithelioma cell line; test: In vitro antiviral activity against Para 3 virus in human laryngeal epithelioma cell line / 1000 toxic level; format: functional
[40] = tested on: Laryngeal epithelioma cell line; test: In vitro antiviral activity against COXB1 virus in human laryngeal epithelioma cell line / 1000 toxic level; format: functional
[41] = tested on: Vero; test: In vitro antiviral activity against COXB1 virus in (vero) V cells of african green monkey kidney / 1000 toxic level; format: functional, Chlorocebus sabaeus
[42] = tested on: Vero; test: In vitro antiviral activity against Para 3 virus in (vero) V cells of african green monkey kidney / 1000 toxic level; format: functional, Chlorocebus sabaeus
[43] = tested on: Vero; test: In vitro antiviral activity against VSV virus in (vero) V cells of african green monkey kidney / 1000 toxic level; format: functional, Chlorocebus sabaeus
[44] = tested on: Vero; test: In vitro antiviral activity against HSV-1 virus in (vero) V cells of african green monkey kidney / 1000 toxic level; format: functional, Chlorocebus sabaeus
[45] = tested on: Vero; test: In vitro antiviral activity against V V virus in (vero) V cells of african green monkey kidney / 1000 toxic level; format: functional, Chlorocebus sabaeus

## NC(=S)c1ncnc2c1ncn2C1O[C@H](CO)[C@@H](O)[C@H]1O (stereo partly drawn)
[1]
  Virus rating: 1
[2]
  Virus rating: 1.1
[3]
  Virus rating: 0.8
[4]
  Virus rating: 1.2
[5]
  Virus rating: 0.5
[6]
  Virus rating: 1.1
[7]
  Virus rating: 0.4
[8]
  Virus rating: 1.3
[9]
  Virus rating: 0.7

## NC(=O)c1ncn([C@@H]2O[C@H](CO)[C@@H](O)[C@H]2O)n1 [RIBAVIRIN]
[10]
  Virus rating: 1.2
[11]
  Virus rating: 0.6
[12]
  Virus rating: 0.8
[13]
  Virus rating: 1.2
[14]
  ILS: 70%
[15]
  Virus rating: 1.3
[16]
  Virus rating: 1.4
[17]
  Virus rating: 1.2
[18]
  Virus rating: 0.6
[19]
  Virus rating: 1.6
[20]
  Virus rating: 1.1

## Nc1ncnc2c(N[C@@H]3O[C@H](CO)[C@@H](O)[C@@H]3O)ncnc12
[21]
  Virus rating: 0.7
[22]
  Virus rating: 1.5
[23]
  Virus rating: 1.6
[1]
  Virus rating: 0.6
[2]
  Virus rating: 0.8
[24]
  Virus rating: 1.5
[5]
  Virus rating: 0.6
[25]
  Virus rating: 1.4
[26]
  Virus rating: 1
[27]
  Virus rating: 1.3

## NC(=O)c1ncnc2c1ncn2C1O[C@H](CO)[C@@H](O)[C@H]1O (stereo partly drawn)
[28]
  Virus rating: 0.4
[29]
  Virus rating: 0.9
[30]
  Virus rating: 1.1
[22]
  Virus rating: 1.2
[11]
  Virus rating: 0.6
[31]
  Virus rating: 0
[23]
  Virus rating: 0.6
[13]
  Virus rating: 1.5
[32]
  Inhibition: 90%
[24]
  Virus rating: 1.4
[15]
  Virus rating: 0
[33]
  Inhibition: 90%
[34]
  ILS: 55%
[35]
  Inhibition: 99%

## OC[C@H]1O[C@@H](n2cnc3c(Cl)ncnc32)[C@H](O)[C@@H]1O
[28]
  Virus rating: 0.4
[11]
  Virus rating: 0.9
[31]
  Virus rating: 0.5
[13]
  Virus rating: 1.5
[36]
  Virus rating: 0.3
[37]
  Virus rating: 0.8
[38]
  Virus rating: 0.6
[39]
  Virus rating: 1.3
[40]
  Virus rating: 1

## OC[C@H]1OC(n2cnc3c(I)ncnc32)[C@H](O)[C@@H]1O (stereo partly drawn)
[41]
  Virus rating: 0.1
[29]
  Virus rating: 1
[42]
  Virus rating: 0.7
[30]
  Virus rating: 0.8
[22]
  Virus rating: 0.9
[23]
  Virus rating: 1.6
[24]
  Virus rating: 0.6
[43]
  Virus rating: 0
[44]
  Virus rating: 1
[45]
  Virus rating: 1.2

## N#Cc1ncnc2c1ncn2C1O[C@H](CO)[C@@H](O)[C@H]1O (stereo partly drawn)
[41]
  Virus rating: 0
[29]
  Virus rating: 1
[42]
  Virus rating: 0
[30]
  Virus rating: 1
[22]
  Virus rating: 0.8
[23]
  Virus rating: 0.8
[24]
  Virus rating: 1.2
[43]
  Virus rating: 0
[44]
  Virus rating: 0.4
[45]
  Virus rating: 1
